Holding throughout (format): functional
For one experiment, the system named is Rhizopus arrhizus. As to the kind of experiment: Antimicrobial activity against Rhizopus oryzae ATCC 56536 after 48 hr by agar dilution method. The conditions noted are these: ATCC 56536, 48 h. The method in brief: (§1)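 Fungi tested by agar dilution in malt agar. Serial 2-fold sample dilutions (0.5 mL) were mixed with 9.5 mL medium and plated, then streaked with the organism. Incubation at 28 °C for 36 and 48 h. MIC is the lowest tested concentration without growth.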
(In general: Agar dilution tests growth on a series of plates holding different concentrations.)

A further experiment concerns Bacillus cereus. As to the kind of experiment: Antimicrobial activity against Bacillus cereus DSM 345 after 48 hr by agar dilution method. The conditions noted are these: DSM 345, 48 h. The method in brief:
(§2)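 Agar dilution on standard plate count agar: 0.5 mL of a 2-fold serial dilution of sample mixed into 9.5 mL medium, poured into Petri dishes, organism streaked on the surface. Incubated at 28 °C (36 and 48 h). MIC is the lowest tested concentration with no visible growth.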

Another experiment has as its system Pseudomonas aeruginosa. Nature of the experiment: Antimicrobial activity against Pseudomonas aeruginosa DSM 1117 after 48 hr by agar dilution method. To be noted: DSM 1117, 48 h. The method in brief:
as §2

For another experiment, the system named is Stutzerimonas stutzeri. As to the kind of experiment: Antimicrobial activity against Pseudomonas stutzeri ATCC 962 after 48 hr by agar dilution method. To be noted: ATCC 962, 48 h. The method, boiled down:
as §2

In experiment [1] the test system is Limosilactobacillus fermentum. Nature of the experiment: Antimicrobial activity against Lactobacillus fermentum DSM 20052 after 48 hr by agar dilution method. The conditions noted are these: DSM 20052, 48 h. The method, boiled down: as §2
For experiment [2], the system named is Lactiplantibacillus plantarum. Nature of the experiment: Antimicrobial activity against Lactobacillus plantarum DSM 20174 after 48 hr by agar dilution method. The conditions noted are these: DSM 20174, 48 h. The method, boiled down: as §2
The subject of the next experiment is Enterococcus faecalis. Nature of the experiment: Antimicrobial activity against Enterococcus faecalis DSM 2570 after 48 hr by agar dilution method. The conditions noted are these: DSM 2570, 48 h. The method in brief: as §2
The subject of the next experiment is Micrococcus luteus. Nature of the experiment: Antimicrobial activity against Micrococcus luteus DSM 348 after 48 hr by agar dilution method. To be noted: DSM 348, 48 h. The method, boiled down: as §2
Experiment [3] deals with Escherichia coli. Nature of the experiment: Antimicrobial activity against Escherichia coli ATCC 35346 after 48 hr by agar dilution method. To be noted: ATCC 35346, 48 h. The method in brief: as §2
For a further experiment, the system named is Bacillus subtilis. As to the kind of experiment: Antimicrobial activity against Bacillus subtilis DSM 345 after 48 hr by agar dilution method. The conditions noted are these: DSM 345, 48 h. The method in brief:
as §2

Experiment [4] deals with Escherichia coli. Nature of the experiment: Antimicrobial activity against Escherichia coli DSM 682 after 48 hr by agar dilution method. To be noted: DSM 682, 48 h. The method in brief:
as §2

Another experiment concerns Lacticaseibacillus casei. Nature of the experiment: Antimicrobial activity against Lactobacillus casei DSM 20011 after 48 hr by agar dilution method. To be noted: DSM 20011, 48 h. The method in brief:
as §2

The test system of the next experiment is Staphylococcus aureus. Nature of the experiment: Antimicrobial activity against Staphylococcus aureus subsp. aureus DSM 346 after 48 hr by agar dilution method. The conditions noted are these: DSM 346, 48 h. The method, boiled down: as §2
In the next experiment the test system is Trichoderma viride. Nature of the experiment: Antimicrobial activity against Hypocrea rufa ATCC 28020 after 48 hr by agar dilution method. To be noted: ATCC 28020, 48 h. The method in brief: as §1
Another experiment deals with Penicillium expansum. As to the kind of experiment: Antimicrobial activity against Penicillium expansum ATCC 7861 after 48 hr by agar dilution method. To be noted: ATCC 7861, 48 h. The method in brief: as §1
A further experiment deals with Setophoma terrestris. As to the kind of experiment: Antimicrobial activity against Setophoma terrestris ATCC 11321 after 48 hr by agar dilution method. The conditions noted are these: ATCC 11321, 48 h. The method, boiled down:
as §1

The next experiment concerns Bacillus licheniformis. As to the kind of experiment: Antimicrobial activity against Bacillus licheniformis DSM 13=ATCC 14580 after 48 hr by agar dilution method. To be noted: DSM 13 = ATCC 14580, 48 h. The method, boiled down:
as §2

The test system of experiment [5] is Staphylococcus epidermidis. As to the kind of experiment: Antimicrobial activity against Staphylococcus epidermidis DSM 1798 after 48 hr by agar dilution method. To be noted: DSM 1798, 48 h. The method in brief:
as §2

Experiment [6] deals with Lacticaseibacillus rhamnosus. As to the kind of experiment: Antimicrobial activity against Lactobacillus rhamnosus DSM 20021 after 48 hr by agar dilution method. The conditions noted are these: DSM 20021, 48 h. The method in brief: as §2

One may read the MIC as the least concentration at which growth counts as inhibited. Higher therefore signals a need for much substance.

≈ marks a conversion by molar mass, not a printed value. A value given as a limit tells only on which side of the number the result lay.

Take `C=C[C@](C)(CC/C=C(\C)CC/C=C(\C)CC/C=C(/C)CO[C@@H]1O[C@@H](C)[C@H](O)[C@@H](O[C@@H]2O[C@H](CO[C@@H]3O[C@@H](C)[C@H](O)[C@@H](O)[C@H]3O)[C@@H](O)[C@H](O)[C@H]2O)[C@H]1O)O[C@@H]1O[C@H](CO)[C@@H](O)[C@H](O)[C@H]1O[C@@H]1O[C@H](CO)[C@@H](O)[C@H](O)[C@H]1O` [CAPSIANOSIDE II]: the MIC against Rhizopus arrhizus is 1000 µg/mL (≈ 921 µM); in the experiment with Bacillus cereus, 1000 µg/mL (≈ 921 µM); in the experiment on Pseudomonas aeruginosa, more than 1000 µg/mL; in the experiment with Stutzerimonas stutzeri, more than 1000 µg/mL; in experiment [1], 1000 µg/mL (≈ 921 µM); in experiment [2], 1000 µg/mL (≈ 921 µM). Further, the MIC against Enterococcus faecalis was more than 1000 µg/mL; against Micrococcus luteus, more than 1000 µg/mL; in the experiment with Escherichia coli [3], 1000 µg/mL (≈ 921 µM); in the experiment on Bacillus subtilis, more than 1000 µg/mL; with Escherichia coli [4] it was 1000 µg/mL (≈ 921 µM); against Lacticaseibacillus casei, 1000 µg/mL (≈ 921 µM). Also, the minimum inhibitory concentration (MIC) is more than 1000 µg/mL against Staphylococcus aureus; 1000 µg/mL (≈ 921 µM) against Trichoderma viride; 1000 µg/mL (≈ 921 µM) in the experiment with Penicillium expansum; 1000 µg/mL (≈ 921 µM) against Setophoma terrestris; more than 1000 µg/mL with Bacillus licheniformis; more than 1000 µg/mL in [5]. The compound further showed an MIC in [6] of 1000 µg/mL (≈ 921 µM).
As to `C[C@H](CCC1(O)O[C@H]2C[C@H]3[C@@H]4CC[C@H]5C[C@@H](O[C@@H]6O[C@H](CO)[C@H](O[C@@H]7O[C@H](CO)[C@@H](O)[C@H](O[C@@H]8OC[C@@H](O)[C@H](O)[C@H]8O)[C@H]7O[C@@H]7O[C@H](CO)[C@@H](O)[C@H](O[C@@H]8O[C@H](CO)[C@@H](O)[C@H](O)[C@H]8O)[C@H]7O)[C@H](O)[C@H]6O)CC[C@]5(C)[C@H]4CC[C@]3(C)[C@H]2[C@@H]1C)CO[C@@H]1O[C@H](CO)[C@@H](O)[C@H](O)[C@H]1O` (some centres not stated) [CAPSICOSIDE D], the MIC is 1000 µg/mL (≈ 726 µM) in the experiment on Rhizopus arrhizus; 1000 µg/mL (≈ 726 µM) against Bacillus cereus; more than 1000 µg/mL against Pseudomonas aeruginosa; more than 1000 µg/mL against Stutzerimonas stutzeri; 1000 µg/mL (≈ 726 µM) in experiment [1]; 1000 µg/mL (≈ 726 µM) in experiment [2]. For the same compound, the MIC in the experiment with Enterococcus faecalis was more than 1000 µg/mL; in the experiment with Micrococcus luteus it was more than 1000 µg/mL; against Escherichia coli [3], 1000 µg/mL (≈ 726 µM); in the experiment with Bacillus subtilis, more than 1000 µg/mL; with Escherichia coli [4], 1000 µg/mL (≈ 726 µM); against Lacticaseibacillus casei it was 1000 µg/mL (≈ 726 µM). In addition, the minimum inhibitory concentration (MIC) in the experiment on Staphylococcus aureus was more than 1000 µg/mL; in the experiment with Trichoderma viride it was more than 1000 µg/mL; in the experiment with Penicillium expansum, more than 1000 µg/mL; in the experiment with Setophoma terrestris, 1000 µg/mL (≈ 726 µM); against Bacillus licheniformis, more than 1000 µg/mL; in [5], more than 1000 µg/mL. The compound further registered a minimum inhibitory concentration (MIC) in experiment [6] of 1000 µg/mL (≈ 726 µM).
As for `COC1(CC[C@@H](C)CO[C@@H]2O[C@H](CO)[C@@H](O)[C@H](O)[C@H]2O)O[C@H]2C[C@H]3[C@@H]4CC[C@H]5C[C@@H](O[C@@H]6O[C@H](CO)[C@H](O[C@@H]7O[C@H](CO)[C@@H](O)[C@H](O[C@@H]8OC[C@@H](O)[C@H](O)[C@H]8O)[C@H]7O[C@@H]7O[C@H](CO)[C@@H](O)[C@H](O[C@@H]8O[C@H](CO)[C@@H](O)[C@H](O)[C@H]8O)[C@H]7O)[C@H](O)[C@H]6O)CC[C@]5(C)[C@H]4CC[C@]3(C)[C@H]2[C@@H]1C` (some centres not stated) [22-O-METHYL-CAPSICOSIDE D], the minimal inhibitory concentration (MIC) against Bacillus cereus was 1000 µg/mL (≈ 719 µM); in the experiment on Pseudomonas aeruginosa, more than 1000 µg/mL; against Stutzerimonas stutzeri, more than 1000 µg/mL; in experiment [1], 1000 µg/mL (≈ 719 µM); in [2], 1000 µg/mL (≈ 719 µM); with Enterococcus faecalis it was more than 1000 µg/mL. Moreover, the MIC against Micrococcus luteus was more than 1000 µg/mL; against Escherichia coli [3], 1000 µg/mL (≈ 719 µM); in the experiment with Bacillus subtilis, more than 1000 µg/mL; in the experiment with Escherichia coli [4], 1000 µg/mL (≈ 719 µM); in the experiment on Lacticaseibacillus casei it was 1000 µg/mL (≈ 719 µM); in the experiment with Staphylococcus aureus it was more than 1000 µg/mL. Besides, the MIC in the experiment on Bacillus licheniformis was more than 1000 µg/mL; in [5], more than 1000 µg/mL; in [6], 1000 µg/mL (≈ 719 µM).
`C[C@H](CCC1(O)O[C@H]2C[C@H]3[C@@H]4CC[C@H]5C[C@@H](O[C@@H]6O[C@H](CO)[C@H](O[C@@H]7O[C@H](CO)[C@@H](O)[C@H](O[C@@H]8O[C@H](CO)[C@@H](O)[C@H](O)[C@H]8O)[C@H]7O[C@@H]7O[C@H](CO)[C@@H](O)[C@H](O[C@@H]8O[C@H](CO)[C@@H](O)[C@H](O)[C@H]8O)[C@H]7O)[C@H](O)[C@H]6O)[C@H](O)C[C@]5(C)[C@H]4CC[C@]3(C)[C@H]2[C@@H]1C)CO[C@@H]1O[C@H](CO)[C@@H](O)[C@H](O)[C@H]1O` (some centres not stated) [CAPSICOSIDE A]: the MIC against Rhizopus arrhizus is 1000 µg/mL (≈ 702 µM); against Bacillus cereus it was 1000 µg/mL (≈ 702 µM); against Pseudomonas aeruginosa, more than 1000 µg/mL; against Stutzerimonas stutzeri, more than 1000 µg/mL; in experiment [1], 1000 µg/mL (≈ 702 µM); in experiment [2], 1000 µg/mL (≈ 702 µM). The minimum inhibitory concentration (MIC) is more than 1000 µg/mL with Enterococcus faecalis; more than 1000 µg/mL against Micrococcus luteus; 1000 µg/mL (≈ 702 µM) against Escherichia coli [3]; more than 1000 µg/mL in the experiment with Bacillus subtilis; 1000 µg/mL (≈ 702 µM) with Escherichia coli [4]; 1000 µg/mL (≈ 702 µM) in the experiment with Lacticaseibacillus casei. Also, the MIC against Staphylococcus aureus is more than 1000 µg/mL; against Trichoderma viride it was more than 1000 µg/mL; in the experiment with Penicillium expansum, 1000 µg/mL (≈ 702 µM); with Setophoma terrestris, 1000 µg/mL (≈ 702 µM); in the experiment with Bacillus licheniformis, more than 1000 µg/mL; in experiment [5] it was more than 1000 µg/mL. The MIC in experiment [6] was 1000 µg/mL (≈ 702 µM).

The record behind these values is ChEMBL document CHEMBL3044709, “Antimicrobial furostanol saponins from the seeds of Capsicum annuum L. var. acuminatum” (2002).
